# Experimental data taken from the M2OR odorant receptor database.
# Legend:
# Settings in all cases: stereoisomer not certain
# UniProt L7MU75 = molecular target: T1, UniProt L7MU75
# T1 sequence (whole entry): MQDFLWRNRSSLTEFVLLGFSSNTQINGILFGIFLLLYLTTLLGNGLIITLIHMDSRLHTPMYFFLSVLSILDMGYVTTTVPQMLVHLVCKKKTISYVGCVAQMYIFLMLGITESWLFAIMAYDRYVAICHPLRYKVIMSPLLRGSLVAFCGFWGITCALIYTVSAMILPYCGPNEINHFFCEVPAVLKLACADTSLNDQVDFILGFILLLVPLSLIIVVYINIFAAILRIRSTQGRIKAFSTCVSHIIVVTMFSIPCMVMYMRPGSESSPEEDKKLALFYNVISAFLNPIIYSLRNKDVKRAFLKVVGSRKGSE
# Summary of the method: (§1)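 Values were gathered from published papers (main text and supplementary material), with extra details requested from the original authors when needed, and checked for typos and inconsistencies. Each receptor–molecule pair is called responsive (active) if the original authors judged the measured signal statistically different from baseline, and non-responsive (inactive) otherwise. Assay methods varied by source, often transient mammalian cell-line luciferase assays. Recorded details include cell line, G-protein, co-transfected protein and tags.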
# UniProt L7N210 = molecular target: T2, UniProt L7N210
# T2 sequence (whole entry): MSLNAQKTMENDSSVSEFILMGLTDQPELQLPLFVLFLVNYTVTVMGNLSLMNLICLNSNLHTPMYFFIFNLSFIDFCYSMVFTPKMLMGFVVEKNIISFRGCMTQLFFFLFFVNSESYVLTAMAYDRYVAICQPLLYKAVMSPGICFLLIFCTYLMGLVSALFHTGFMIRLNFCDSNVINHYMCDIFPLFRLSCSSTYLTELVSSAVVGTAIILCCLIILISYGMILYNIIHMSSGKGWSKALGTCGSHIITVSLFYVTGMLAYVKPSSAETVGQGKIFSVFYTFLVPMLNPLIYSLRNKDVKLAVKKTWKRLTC
# Summary of the method: as §1
# UniProt Q7TQV4 = molecular target: T3, UniProt Q7TQV4
# T3 sequence (whole entry): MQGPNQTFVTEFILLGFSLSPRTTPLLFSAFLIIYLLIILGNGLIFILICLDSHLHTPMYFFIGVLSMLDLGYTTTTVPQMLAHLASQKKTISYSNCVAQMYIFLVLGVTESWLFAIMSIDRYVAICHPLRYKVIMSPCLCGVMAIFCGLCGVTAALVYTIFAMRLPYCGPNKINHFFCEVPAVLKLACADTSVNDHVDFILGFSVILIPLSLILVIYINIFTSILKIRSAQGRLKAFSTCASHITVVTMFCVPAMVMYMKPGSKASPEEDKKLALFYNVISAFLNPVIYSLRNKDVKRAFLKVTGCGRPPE
# Summary of the method: as §1
# UniProt L7N0P5 = molecular target: T4, UniProt L7N0P5
# T4 sequence (whole entry): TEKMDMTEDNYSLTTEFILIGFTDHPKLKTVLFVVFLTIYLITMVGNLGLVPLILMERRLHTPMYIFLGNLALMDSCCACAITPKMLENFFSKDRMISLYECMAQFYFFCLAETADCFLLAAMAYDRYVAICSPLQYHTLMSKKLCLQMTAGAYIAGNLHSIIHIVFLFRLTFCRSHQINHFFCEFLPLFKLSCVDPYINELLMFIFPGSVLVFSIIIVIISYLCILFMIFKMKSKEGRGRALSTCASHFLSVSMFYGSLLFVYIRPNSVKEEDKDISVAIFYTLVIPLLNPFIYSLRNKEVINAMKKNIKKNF
# Summary of the method: as §1
# UniProt Q3KPB0 = molecular target: T5, UniProt Q3KPB0
# T5 sequence (whole entry): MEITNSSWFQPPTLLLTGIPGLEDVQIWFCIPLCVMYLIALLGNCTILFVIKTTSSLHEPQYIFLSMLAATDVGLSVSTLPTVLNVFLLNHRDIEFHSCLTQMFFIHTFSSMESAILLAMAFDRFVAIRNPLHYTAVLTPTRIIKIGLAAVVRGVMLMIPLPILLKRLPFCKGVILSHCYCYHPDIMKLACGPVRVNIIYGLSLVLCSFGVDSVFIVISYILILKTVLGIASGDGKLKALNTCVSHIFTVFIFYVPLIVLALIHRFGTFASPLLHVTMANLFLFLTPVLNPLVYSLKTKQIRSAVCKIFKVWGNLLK
# Summary of the method: as §1
# UniProt Q3U0P3 = molecular target: T6, UniProt Q3U0P3
# T6 sequence (whole entry): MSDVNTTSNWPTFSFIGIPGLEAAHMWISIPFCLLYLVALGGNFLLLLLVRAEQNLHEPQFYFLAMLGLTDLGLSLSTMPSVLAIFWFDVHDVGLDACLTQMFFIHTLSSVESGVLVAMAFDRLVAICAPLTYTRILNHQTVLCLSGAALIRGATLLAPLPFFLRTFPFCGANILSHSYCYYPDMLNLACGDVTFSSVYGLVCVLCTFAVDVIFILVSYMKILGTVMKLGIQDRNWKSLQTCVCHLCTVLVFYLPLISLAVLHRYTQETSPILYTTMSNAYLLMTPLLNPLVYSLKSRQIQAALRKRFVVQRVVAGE
# Summary of the method: as §1
# UniProt Q7TQU8 = molecular target: T7, UniProt Q7TQU8
# T7 sequence (whole entry): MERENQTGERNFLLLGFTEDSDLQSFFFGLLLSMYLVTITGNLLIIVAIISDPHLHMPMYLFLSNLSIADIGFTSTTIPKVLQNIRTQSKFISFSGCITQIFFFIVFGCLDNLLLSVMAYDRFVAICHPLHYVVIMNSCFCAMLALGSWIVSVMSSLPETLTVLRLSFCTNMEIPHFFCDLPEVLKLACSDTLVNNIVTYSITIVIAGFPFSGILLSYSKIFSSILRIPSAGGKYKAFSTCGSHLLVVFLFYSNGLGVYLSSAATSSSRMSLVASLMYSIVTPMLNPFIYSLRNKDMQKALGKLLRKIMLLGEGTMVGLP
# Summary of the method: as §1
# UniProt L7N1Y8 = molecular target: UniProt L7N1Y8
# Chain of UniProt L7N1Y8 (L7N1Y8 as listed by the source): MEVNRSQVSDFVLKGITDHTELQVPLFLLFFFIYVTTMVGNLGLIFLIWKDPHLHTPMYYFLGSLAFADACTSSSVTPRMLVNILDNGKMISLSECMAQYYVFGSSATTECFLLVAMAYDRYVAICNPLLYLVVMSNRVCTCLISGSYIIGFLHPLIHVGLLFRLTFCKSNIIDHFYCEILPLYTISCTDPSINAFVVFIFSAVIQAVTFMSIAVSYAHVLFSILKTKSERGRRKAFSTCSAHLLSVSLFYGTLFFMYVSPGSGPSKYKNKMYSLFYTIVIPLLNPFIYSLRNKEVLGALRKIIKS
# Summary of the method: as §1
smiles,measurement,setting,value
CCCCCCC(=O)[O-].[H+],odorant receptor agonist call,UniProt L7MU75,inactive
same,odorant receptor agonist call,UniProt L7N210,inactive
same,odorant receptor agonist call,UniProt Q7TQV4,inactive
Cc1cnc(C)cn1,odorant receptor agonist call,UniProt L7N0P5,active
CCCCCCCC(C)=O,odorant receptor agonist call,UniProt L7MU75,inactive
same,odorant receptor agonist call,UniProt L7N210,inactive
same,odorant receptor agonist call,UniProt Q3KPB0,inactive
same,odorant receptor agonist call,UniProt Q3U0P3,inactive
same,odorant receptor agonist call,UniProt Q7TQU8,inactive
same,odorant receptor agonist call,UniProt Q7TQV4,inactive
C=Cc1cnccn1,odorant receptor agonist call,UniProt L7N0P5,active
C=C(C)C1CCC(C)C(=O)C1 (stereo not drawn),odorant receptor agonist call,UniProt L7MU75,inactive
same,odorant receptor agonist call,UniProt L7N210,inactive
same,odorant receptor agonist call,UniProt Q3KPB0,inactive
same,odorant receptor agonist call,UniProt Q3U0P3,inactive
same,odorant receptor agonist call,UniProt Q7TQU8,inactive
same,odorant receptor agonist call,UniProt Q7TQV4,inactive
CCCC(C)=O,odorant receptor agonist call,UniProt L7MU75,inactive
same,odorant receptor agonist call,UniProt L7N210,inactive
same,odorant receptor agonist call,UniProt Q7TQV4,inactive
O=C1Cc2ccccc2O1,odorant receptor agonist call,UniProt L7N210,inactive
same,odorant receptor agonist call,UniProt Q3KPB0,inactive
same,odorant receptor agonist call,UniProt Q3U0P3,inactive
same,odorant receptor agonist call,UniProt Q7TQU8,inactive
same,odorant receptor agonist call,UniProt Q7TQV4,active
CC(=O)c1cnccn1,odorant receptor agonist call,UniProt L7N0P5,active
CCCCC(=O)O,odorant receptor agonist call,UniProt L7MU75,inactive
same,odorant receptor agonist call,UniProt L7N210,inactive
same,odorant receptor agonist call,UniProt Q3KPB0,inactive
same,odorant receptor agonist call,UniProt Q3U0P3,inactive
same,odorant receptor agonist call,UniProt Q7TQU8,inactive
same,odorant receptor agonist call,UniProt Q7TQV4,inactive
CC1=NC(C)C(C)S1 (stereo not drawn),odorant receptor agonist call,UniProt L7N0P5,active
CC(=O)c1nccnc1C,odorant receptor agonist call,UniProt L7N0P5,active
Cc1cncc(C)n1,odorant receptor agonist call,UniProt L7N0P5,active
CCc1cnc(C)c(C)n1,odorant receptor agonist call,UniProt L7N0P5,inactive
CCCCCCCCCS,odorant receptor agonist call,UniProt L7MU75,inactive
same,odorant receptor agonist call,UniProt L7N210,inactive
same,odorant receptor agonist call,UniProt Q3KPB0,inactive
same,odorant receptor agonist call,UniProt Q3U0P3,inactive
same,odorant receptor agonist call,UniProt Q7TQU8,inactive
same,odorant receptor agonist call,UniProt Q7TQV4,inactive
CC(C)=CCCC(C)CCO (stereo not drawn),odorant receptor agonist call,UniProt L7MU75,inactive
same,odorant receptor agonist call,UniProt L7N210,inactive
same,odorant receptor agonist call,UniProt Q3KPB0,inactive
same,odorant receptor agonist call,UniProt Q3U0P3,inactive
same,odorant receptor agonist call,UniProt Q7TQU8,inactive
same,odorant receptor agonist call,UniProt Q7TQV4,inactive
CCCC(=O)C(C)=O,odorant receptor agonist call,UniProt L7MU75,inactive
same,odorant receptor agonist call,UniProt L7N210,inactive
same,odorant receptor agonist call,UniProt Q3KPB0,inactive
same,odorant receptor agonist call,UniProt Q3U0P3,inactive
same,odorant receptor agonist call,UniProt Q7TQU8,inactive
same,odorant receptor agonist call,UniProt Q7TQV4,inactive
CCCCCO,odorant receptor agonist call,UniProt L7MU75,inactive
same,odorant receptor agonist call,UniProt L7N210,inactive
same,odorant receptor agonist call,UniProt Q7TQV4,inactive
Cc1cnc(C)c(C)n1,odorant receptor agonist call,UniProt L7N0P5,active
COC1=C(C)OC(C)C1=O (stereo not drawn),odorant receptor agonist call,UniProt L7N0P5,inactive
COc1nccnc1CC(C)C,odorant receptor agonist call,UniProt L7N0P5,active
O=C(OCc1ccccc1)c1ccccc1O,odorant receptor agonist call,UniProt L7MU75,inactive
same,odorant receptor agonist call,UniProt L7N210,inactive
same,odorant receptor agonist call,UniProt Q3U0P3,inactive
same,odorant receptor agonist call,UniProt Q7TQU8,inactive
CCCCCC(=O)CC,odorant receptor agonist call,UniProt L7MU75,inactive
same,odorant receptor agonist call,UniProt L7N210,inactive
same,odorant receptor agonist call,UniProt Q3KPB0,inactive
same,odorant receptor agonist call,UniProt Q3U0P3,inactive
same,odorant receptor agonist call,UniProt Q7TQU8,inactive
same,odorant receptor agonist call,UniProt Q7TQV4,inactive
CCc1nccnc1C(C)=O,odorant receptor agonist call,UniProt L7N0P5,active
O=C1CCOc2ccccc21,odorant receptor agonist call,UniProt L7N1Y8,active
same,odorant receptor agonist call,UniProt L7N210,active
same,odorant receptor agonist call,UniProt Q3KPB0,inactive
same,odorant receptor agonist call,UniProt Q3U0P3,inactive
same,odorant receptor agonist call,UniProt Q7TQU8,inactive
same,odorant receptor agonist call,UniProt Q7TQV4,inactive
CCCCCCCC(=O)[O-].[H+],odorant receptor agonist call,UniProt L7N210,inactive
same,odorant receptor agonist call,UniProt Q7TQV4,inactive
Cc1cnccn1,odorant receptor agonist call,UniProt L7N0P5,active
CCCCOC(=O)C(C)OC(=O)CCC (stereo not drawn),odorant receptor agonist call,UniProt L7N210,inactive
same,odorant receptor agonist call,UniProt Q7TQV4,inactive
CC1CCc2nccnc21 (stereo not drawn),odorant receptor agonist call,UniProt L7N0P5,active
